NadD inh = inhibitors of S. aureus NadD, primary screen, biochemical, colorimetric, uHTS | AID 602399, 2012 | inhibition, % at 20 µM | purified NadD enzyme, colorimetric absorbance read-out | 360,000 compounds, 0.78% hits; in the data active means inhibition above about 26%
IMP-1 inh-1 = IMP-1 metallo-beta-lactamase inhibitors, primary screen, biochemical, epi-absorbance readout, Pseudomonas aeruginosa enzyme; AID 1556, 2009; purified IMP-1, nitrocefin hydrolysis, epi-absorbance fluorescence; metallo-beta-lactamase IMP-1 (Pseudomonas aeruginosa); 290,000 compounds, 0.45% hits; inhibition, % at 5.6 µM;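 active means inhibition above the mean plus 3 SD of all compounds in the same screening run, cut at about 4.5% in these data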
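Test system: recombinant IMP-1 enzyme, purified / Medium: HEPES buffer pH 7.1 with ZnSO4 and Brij 35 / Doses: single dose, 5.6 µM / Times: 25 °C, 15 min preincubation, 25 min reaction / Detection: Epi-absorbance via hydrolysed-nitrocefin quenching of white-plate fluorescence, 480/530 nm, EDTA stop / Evaluation: percent inhibition from optical density relative to buffer-blank wells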
VIM-2 inhibitor = VIM-2 metallo-beta-lactamase inhibitors, primary screen, biochemical, epi-absorbance readout, Pseudomonas aeruginosa enzyme | purified VIM-2, nitrocefin hydrolysis, epi-absorbance fluorescence | inhibition, % at 5.6 µM | 290,000 compounds, 0.89% hits | AID 1527, 2009;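 active means inhibition above the mean of all tested compounds plus 3 SD, cutoff set per screening run, cut at about 7.5% in these data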;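 further: red hydrolysis product quenches plate fluorescence so inhibitors raise well fluorescence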
core dimer inh = inhibitors of HCV core protein dimerization, primary screen, biochemical, TR-FRET, high-throughput; TR-FRET GST/Flag-core106 dimerization, 1536-well; inhibition, % at 5 µM; 300,000 compounds, 0.33% hits; AID 1899, 2009;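 active means inhibition above the mean of all tested compounds plus 3 SD, set per screening campaign, cut at about 45% in these data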
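System: GST/Flag-tagged HCV core106 proteins. Incubation: compound-protein-antibody incubation 4 h at 22.5 °C. Technique: HTRF with 340 nm excitation, 617/671 nm emission. Medium: KF-containing HEPES buffer, pH 7.45, DTT, CHAPS, BSA. Read-out: inhibition (%) from 671 over 617 nm ratio. Also added: Eu(K)-anti-GST 90 ng/mL plus XL665-anti-Flag 1 µg/mL.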
IMP-1 inh-2 = IMP-1 metallo-beta-lactamase inhibitors, confirmation, selectivity assay for selective VIM-2 inhibitor project, biochemical, epi-absorbance readout, triplicate; inhibition, % at 5.6 µM; purified IMP-1, nitrocefin hydrolysis, epi-absorbance fluorescence; AID 1856, 2009; 1,300 tested, under 10 active; shares compounds with VIM-2 inhibitor; call rule not given here
VIM-2 FRET inh = VIM-2 inhibitors in FRET format, confirmation, artefact control for selective VIM-2 inhibitor project, biochemical, epi-absorbance artifact exclusion; 1,300 compounds, 23% hits; AID 1857, 2009; inhibition, % at 5.6 µM; shares compounds with VIM-2 inhibitor; purified VIM-2, CCF2 FRET substrate hydrolysis;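 active means inhibition above the mean of all tested compounds plus 3 SD, cut at about 19% in these data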
TEM-1 inh = TEM-1 serine beta-lactamase inhibitors, counter-screen for VIM-2 inhibitor project, biochemical, epi-absorbance, HTS. shares compounds with VIM-2 inhibitor. Purified TEM-1, nitrocefin hydrolysis, epi-absorbance fluorescence. inhibition, % at 5.6 µM. 1,300 compounds, 3% hits. AID 1866, 2009;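 active means inhibition above that campaign's mean inhibition plus 3 SD, cut at about 0.46% in these data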
Target sequence (P62593 whole entry, looked up): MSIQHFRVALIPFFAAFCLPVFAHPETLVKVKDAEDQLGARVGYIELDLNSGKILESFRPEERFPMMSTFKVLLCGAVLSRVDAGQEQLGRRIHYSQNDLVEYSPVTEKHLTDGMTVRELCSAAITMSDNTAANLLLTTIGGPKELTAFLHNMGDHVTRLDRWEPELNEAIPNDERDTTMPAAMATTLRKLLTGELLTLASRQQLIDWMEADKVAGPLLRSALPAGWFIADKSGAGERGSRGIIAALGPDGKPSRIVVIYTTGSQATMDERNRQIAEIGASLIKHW
VIM-2 confirm 2 = VIM-2 metallo-beta-lactamase inhibitors, confirmation, biochemical, epi-absorbance, hits shared with IMP-1 screen. shares compounds with VIM-2 inhibitor. purified VIM-2, nitrocefin hydrolysis. inhibition, % at 5.6 µM. 1,300 compounds, 96% hits;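 active means inhibition of the VIM-2 beta-lactamase enzyme above about 11% from the earlier first-round screen, limit read from the data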
A number is an active result; n = inactive; x = no result given. Hits are enriched below; roughly 1.9% of the tested compounds scored in any of these assays.

SMILES	NadD inh	IMP-1 inh-1	VIM-2 inhibitor	core dimer inh	IMP-1 inh-2	VIM-2 FRET inh	TEM-1 inh	VIM-2 confirm 2
COc1ccc(N2CSC3=C(C#N)C(c4cccs4)CC(=O)N3C2)cc1 (stereo not drawn)	n	n	n	n	x	x	x	x
O=C([C@H](Cc1ccccc1)N1C(=O)c2ccccc2C1=O)N1CCOCC1	n	n	n	n	x	x	x	x
CN(Cc1ccccc1)C1CCNCC1	n	n	n	n	x	x	x	x
CC1(C)Cc2nc(-c3ccccc3)nc(SCC(=O)N3CCOCC3)c2CO1	n	n	n	n	x	x	x	x
Cc1ccc2[nH]c3nc(N/N=C/c4cccc(O)c4)nnc3c2c1	n	n	n	n	x	x	x	x
N#Cc1cccc(Nc2c3c(nc4ccccc24)CCC3)c1	n	n	n	n	x	x	x	x
O=C(O)C(CCc1ccccc1)N1CCOCC1 (stereo not drawn)	n	x	x	x	x	x	x	x
CCc1n[nH]c(=S)n1/N=C/c1ccc(NC(C)=O)cc1	n	n	23	n	n	61	n	46
COc1ccc2[nH]c(C(=O)O)c(CCN3C(=O)c4ccc(C(=O)O)cc4C3=O)c2c1	n	n	70.8	n	n	84.5	n	75.1
S=c1[nH]nc(Cn2c(-c3ccccn3)nc3ccccc32)n1-c1ccc2c(c1)OCCO2	n	n	23	n	n	49	n	31
Cc1nnc2c(N3CCN(C(=O)c4ccco4)CC3)nc3ccccc3n12	n	n	12.8	n	n	n	n	18.6
O=C1CN(C(=O)COC(=O)c2ccc(Cl)c(S(=O)(=O)N3CCCCC3)c2)c2ccccc2N1	n	x	x	x	x	x	x	x
COc1ccc2c(ccn2S(=O)(=O)c2ccccc2)c1	n	n	n	n	x	x	x	x
CCOC(=O)c1cc(-c2ccc(/C=N\n3cnnc3)o2)ccc1Cl	n	n	57	n	n	n	n	78
O=C(C[C@@H]1C/C=C/CC[C@@H](Cc2ccc(F)cc2)C(=O)OC[C@H](Cc2ccccc2)NC1=O)N[C@H](CO)Cc1ccccc1	n	x	x	x	x	x	x	x
N#Cc1c(NC(=O)C(=O)NCCCN2CCOCC2)sc2c1CCCC2	n	n	n	n	x	x	x	x
COc1ccc2oc(C(=O)Nc3cccc(S(=O)(=O)N4CCOCC4)c3)c(C)c2c1	n	x	x	x	x	x	x	x
O=c1[nH]c2cc3c(cc2cc1CN(Cc1cccnc1)C(=S)NCc1ccco1)OCCO3	n	n	18	n	n	n	n	n
Cn1c(C(=O)NCCN2CCN(Cc3ccccc3)CC2)cc2c(=O)n(C)c3ccccc3c21	n	x	x	n	x	x	x	x
CCOC(=O)C1=C(C)N=c2s/c(=C/c3cccc([N+](=O)[O-])c3O)c(=O)n2C1c1cc(OC)c(OC)c(OC)c1 (stereo not drawn)	n	n	n	n	x	x	x	x
CN1CCN(C(=O)CSc2ccc(C(F)(F)F)cc2[N+](=O)[O-])CC1	n	n	13	n	n	n	n	38
CC(=O)c1cccc(NC(=O)C(C)OC(=O)c2ccc(Br)o2)c1 (stereo not drawn)	n	x	x	x	x	x	x	x
CC(Oc1ccc2c3c(c(=O)oc2c1)CCCC3)C(=O)NCCCn1ccnc1 (stereo not drawn)	n	n	23	n	n	n	n	40
CCOc1ccc(NC(=O)CN(C)C(=O)c2cc(-c3ccco3)nc3ccccc23)cc1OCC	n	x	x	x	x	x	x	x
COc1ccccc1N1CCN(CC(=O)Nc2ccccc2C(=O)NCCc2ccccc2)CC1	n	x	x	x	x	x	x	x
SMILES	NadD inh	IMP-1 inh-1	VIM-2 inhibitor	core dimer inh	IMP-1 inh-2	VIM-2 FRET inh	TEM-1 inh	VIM-2 confirm 2
CCN(CC)CCCNC(=O)C1CCN(c2ncnc3c2sc2cccc(F)c23)CC1	n	n	27	n	n	n	n	39
CC1CCN(CCCNC(=O)c2cc3c(=O)n(C)c4ccccc4c3n2C)CC1	n	n	21	n	n	n	n	31
Cc1ccc(-c2c(C(=O)O)c(C(=O)O)c3n2CSC3)cc1	n	n	33.9	n	n	52.1	n	36.8
COc1cccc(-c2ccccc2C2=CC(=O)CC(C)(C)C2=O)c1	n	x	x	x	x	x	x	x
c1ccc(CNc2nc(-c3ccccn3)nc3ccccc23)cc1	n	n	19	n	n	n	n	26
Cc1c(Cl)c(-c2n[nH]c(=S)n2Cc2ccco2)nn1C	n	n	n	n	x	x	x	x
O=C(NCCc1c[nH]c2ccccc12)C(=O)NCC(c1ccco1)N1CCN(c2ccccc2F)CC1 (stereo not drawn)	n	n	n	n	x	x	x	x
O=[N+]([O-])c1c(Nc2ccc(O)cc2)cc(Cl)c2nonc12	n	n	22	n	n	n	n	32
O=C(COc1ccc2c3c(c(=O)oc2c1)CCCC3)NCCCn1ccnc1	n	n	30	n	n	n	1.4	41
COC(=O)c1cc(Nc2cc(C)nc3ncnn23)cc(C(=O)OC)c1	n	n	14.6	n	n	n	n	34.7
CC(C)C1C(=O)N(Cc2cn(CCC3OCCO3)nn2)CCS(=O)(=O)N1Cc1ccc(-c2ccc(F)cc2)cc1 (stereo not drawn)	n	x	x	x	x	x	x	x
Cc1ccc2nc3c(c(Nc4ccc5c(c4)OCCO5)c2c1)CCC3	n	n	16	n	n	n	n	30
CCOc1cc2nc(-c3ccc(OC)c(OC)c3)nc(NCCCN3CCOCC3)c2cc1OC	n	n	26	n	n	n	n	49
CCCCOC(=O)c1cc(-c2ccc(/C=N/n3cnnc3)o2)ccc1Cl	n	n	22	n	n	n	n	54
COC(=O)c1c(NC(=O)C(=O)NCCCN2CCOCC2)sc2c1CCC2	n	n	14	n	n	n	n	25
CN(Cc1cccc(F)c1)C(=O)c1ccc(S(=O)(=O)N2CCOCC2)cc1	n	x	x	x	x	x	x	x
O=C1C=C(c2ccc(C(=O)O)cc2)C[C@@H](c2ccc3c(c2)OCO3)C1	n	x	x	x	x	x	x	x
Nc1nc(SCc2ccccc2)c2ncn(C3CCCO3)c2n1 (stereo not drawn)	n	x	x	x	x	x	x	x
CCN(CC)CCCNc1cc(C(F)(F)F)c(C#N)c2nc3ccccc3n12	n	n	29	n	n	n	n	41
O=C(O)c1[nH]c2ccc(Br)cc2c1CCN1C(=O)c2cccc([N+](=O)[O-])c2C1=O	n	n	60.6	n	n	79.2	n	68.4
CCCc1cc(=O)n2[nH]c(C)c(-c3ccccc3)c2n1	n	n	n	n	x	x	x	x
Cc1cc(C)cc(NC(=O)CN(c2ccc(F)cc2)S(C)(=O)=O)c1	n	7.4	n	n	x	x	x	x
CCC(=O)N/N=C/c1ccc(-c2ccc([N+](=O)[O-])cc2)o1	n	n	n	n	x	x	x	x
Cc1cc(C)n(Cc2ccc(C(=O)N/N=C/c3ccc(-c4ccc([N+](=O)[O-])cc4)o3)o2)n1	n	n	42	n	n	n	13	14
